Test results: ChEMBL document CHEMBL5346889, “Discovery of 4-oxo-N-phenyl-1,4-dihydroquinoline-3-carboxamide derivatives as novel anti-inflammatory agents for the treatment of acute lung injury and sepsis” (Eur J Med Chem, 2023)
The source made the active and inactive calls. No cut-off for these calls is given here.

Assays:
[1] = Cmax in rat at 1 mg/kg, iv; format: ADME, organism-based; design: dose 1 mg/kg, route iv; settings: in vivo
Method in brief: (§1)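 Rats dosed intravenously at 1 mg/kg or orally at 10 mg/kg; plasma pharmacokinetic parameters AUC(0-t), Tmax, T1/2, Cmax and oral bioavailability F derived from the two routes.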

[2] = tested on: Mus musculus; assay: Antiinflammatory activity in LPS-induced C57/BL6 mouse acute lung injury model assessed as decrease in TNF-alpha level in BALF at 20 mg/kg via oral gavage preincubated for 30 mins followed by LPS stimulation for 6 hrs by ELISA; settings: time 6.5 hrs
[3] = AUC (0 to t) in rat at 1 mg/kg, iv; format: ADME, organism-based; design: dose 1 mg/kg, route iv; settings: in vivo; method in brief: as §1
[4] = tested on: Mus musculus; assay: Antiinflammatory activity in LPS-induced C57/BL6 mouse acute lung injury model assessed as decrease in IL-6 level in serum at 20 mg/kg via oral gavage preincubated for 30 mins followed by LPS stimulation for 6 hrs by ELISA; settings: time 6.5 hrs
[5] = tested on: Mus musculus; assay: Protection against LPS-induced sepsis in C57/BL6 mouse model assessed as reduction of lymph node hyperplasia at 20 mg/kg, po preincubated with compound followed by LPS stimulation for 1 hr by H and E staining based analysis; format: functional, organism-based
Method in brief: (§2)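 Mice given 20 mg/kg orally, then intraperitoneal LPS 20 mg/kg 1 h later; n = 12 per group. Kidney, liver, heart and spleen weighed; spleen sections H&E-stained for histology.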

[6] = tested on: J774.A1; assay: Antiinflammatory activity in LPS-induced mouse J774.A1 cells assessed as inhibition of LPS-induced IL-6 transcription preincubated for 0.5 hrs followed by LPS stimulation for 6 hrs by RT-qPCR method; format: functional, cell-based; settings: dose 5-10 µM, time 6.5 hrs
Method in brief: (§3)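 J774A.1 or THP-1 cells pretreated 0.5 h at 10 or 5 μM, then LPS 0.5 μg/mL for 6 h. TRIzol RNA; IL-6, TNF-α and IL-1β transcripts by RT-qPCR, normalized to β-actin and control; 3 independent experiments, mean ± SEM.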

[7] = tested on: Mus musculus; assay: Protection against LPS-induced C57/BL6 mouse acute lung injury model assessed as improvement in alveolar wall thickening at 20 mg/kg via oral gavage preincubated for 30 mins followed by LPS stimulation for 6 hrs; format: functional, organism-based; settings: time 6.5 hrs
Method in brief: (§4)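 Mice dosed 20 mg/kg by gavage (dexamethasone 20 mg/kg comparator), intratracheal LPS 5 mg/kg 30 min later, killed at 6 h. Right upper lobe fixed in paraformaldehyde, H&E; lung wet/dry ratio; BALF protein, total cells and neutrophils counted; n = 5 mice per group, mean ± SEM.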

[8] = Half life in rat at 1 mg/kg, iv; format: ADME, organism-based; settings: in vivo; method in brief: as §1
[9] = tested on: J774.A1; assay: Antiinflammatory activity in LPS-induced mouse J774.A1 cells assessed as inhibition of LPS-induced IL-6 release preincubated for 30 mins followed by LPS stimulation for 24 hrs by ELISA method; format: functional, cell-based
Method in brief: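 Dose-response in J774A.1 cells: 30 min pretreatment at 10, 5, 2.5 or 1.25 μM, then LPS 0.5 μg/mL for 24 h. IL-6 and TNF-α by ELISA, normalized to lysate protein; IC50 from the dose-response; 3 independent experiments, mean ± SEM.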

[10] = tested on: J774.A1; assay: Inhibition of NF-kappaB pathway in LPS-induced mouse J774.A1 cells assessed as inhibition of IkappaB-alpha degradation preincubated with compound for 2 hrs followed by LPS-stimulation and measured after 30 mins by Western blot analysis; format: cell-based; settings: dose 5-10 µM, time 2.5 hrs
Method in brief: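 J774A.1 cells preincubated with 10 or 5 μM or DMSO for 2 h, then LPS 0.5 μg/mL for 30 min. RIPA lysates run on 12.5% SDS-PAGE, transferred to PVDF, blocked with 5% milk; probed for IκB-α and p-p65, with GAPDH and p65 as loading controls; ECL detection; densitometry.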

[11] = tested on: THP-1; assay: Antiinflammatory activity in LPS-induced human THP-1 cells assessed as inhibition of LPS-induced TNF-alpha release preincubated for 30 mins followed by LPS stimulation for 24 hrs by ELISA method; format: functional, cell-based
Method in brief: (§5)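 THP-1 or LX-2 cells in DMEM with 10% FBS, 37 °C, 5% CO2. Pretreated 30 min at 10, 5, 2.5 or 1.25 μM, then LPS 0.5 μg/mL for 24 h. IL-6 and TNF-α in medium measured by ELISA, normalized to lysate total protein; mean ± SEM of 3 independent experiments.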

[12] = tested on: Mus musculus; assay: Protection against LPS-induced C57/BL6 mouse acute lung injury model assessed as reduction in protein concentration in BALF at 20 mg/kg via oral gavage preincubated for 30 mins followed by LPS stimulation for 6 hrs; format: functional, organism-based; settings: time 6.5 hrs; method in brief: as §4
[13] = tested on: LX-2; assay: Antiinflammatory activity in LPS-induced human LX2 cells assessed as inhibition of LPS-induced TNF-alpha release preincubated for 30 mins followed by LPS stimulation for 24 hrs by ELISA method; format: functional, cell-based; method in brief: as §5
[14] = tested on: Mus musculus; assay: Antiinflammatory activity in LPS-induced C57/BL6 mouse acute lung injury model assessed as reduction in macrophage infiltration at 20 mg/kg via oral gavage preincubated for 30 mins followed by LPS stimulation for 6 hrs by immunohistochemical staining based analysis; format: functional, organism-based; settings: time 6.5 hrs
Method in brief: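 Same ALI model: 20 mg/kg oral, intratracheal LPS 5 mg/kg 30 min later, lungs at 6 h. Paraffin sections given citrate (pH 6.5) antigen retrieval, 3% H2O2 and 5% BSA block, anti-F4/80 12 h at 4 °C, HRP secondary, DAB and hematoxylin; F4/80 positivity quantified; n = 5 per group.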

[15] = tested on: THP-1; assay: Antiinflammatory activity in LPS-induced human THP-1 cells assessed as inhibition of LPS-induced IL-1 beta transcription preincubated for 0.5 hrs followed by LPS stimulation for 6 hrs by RT-qPCR method; format: functional, cell-based; settings: dose 5-10 µM, time 6.5 hrs; method in brief: as §3
[16] = Stability of the compound in pH 7.4 phosphate buffer measured upto 30 mins by UV-Vis analysis; format: physicochemical; settings: pH 7.4, 0.5 h
Method in brief: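 Dissolved in phosphate buffer pH 7.4; UV-visible absorption (OD) recorded over 30 min.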

[17] = AUC (0 to t) in rat at 10 mg/kg, po; format: ADME, organism-based; design: dose 10 mg/kg, route po; settings: in vivo; method in brief: as §1
[18] = tested on: J774.A1; assay: Cytotoxicity against mouse J774.A1 cells assessed as reduction in cell viability at 10 uM incubated for 24 hrs by MTT assay; format: functional, cell-based
Method in brief: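 J774A.1 macrophages exposed to 10 μM for 24 h; MTT at 5 mg/mL added for 4 h; absorbance read at 490 nm; viability expressed as percent of DMSO control.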

[19] = tested on: Mus musculus; assay: Protection against LPS-induced C57/BL6 mouse acute lung injury model assessed as reduction in number of total cells in BALF at 20 mg/kg via oral gavage preincubated for 30 mins followed by LPS stimulation for 6 hrs; format: functional, organism-based; settings: time 6.5 hrs; method in brief: as §4
[20] = Tmax in rat at 10 mg/kg, po; format: ADME, organism-based; settings: in vivo; method in brief: as §1
[21] = tested on: J774.A1; assay: Inhibition of NF-kappaB pathway in LPS-induced mouse J774.A1 cells assessed as reduction in p65 nuclear translocation preincubated with compound for 2 hrs followed by LPS-stimulation and measured after 30 mins by Western blot analysis; format: cell-based; settings: time 2.5 hrs
[22] = tested on: Mus musculus; assay: Protection against LPS-induced sepsis in C57/BL6 mouse model assessed as reduction in demarcation between white and red pulp at 20 mg/kg, po preincubated with compound followed by LPS stimulation for 1 hr by H and E staining based analysis; format: functional, organism-based; method in brief: as §2

COc1cc2nccc(Oc3ccc(NC(=O)c4cn(-c5ccccc5)c5ccccc5c4=O)cc3)c2cc1OC
Cmax [1]: 1360 ng/mL | Activity [2]: Active | AUC(0-t) [3]: 6320 ng·h/mL | Activity [4]: Active | Activity [5]: Active | inhibition [6]: Dose-Dependent Effect | Activity [7]: Active | half-life [8]: 8.9 h | IC50 [9]: 1330 nM | inhibition ([9]; dose 1.25-10 µM, time 24.5 hrs): Dose-Dependent Effect | inhibition [10]: Dose-Dependent Effect | IC50 [11]: 1670 nM | Activity [12]: Active | IC50 [13]: 2910 nM | Activity [14]: Active | inhibition [15]: Dose-Dependent Effect | Stability [16]: Stable | AUC(0-t) [17]: 22900 ng·h/mL | Activity [18]: inactive | Activity [19]: Active | Tmax [20]: 5 h | inhibition [21]: Active | Activity [22]: Active
